Data published in ChEMBL document CHEMBL3758168, “Hybrid triazoles: Design and synthesis as potential dual inhibitor of growth and efflux inhibition in tuberculosis” (Eur J Med Chem, 2016).
Converted amounts (≈) assume the structure as drawn.

Columns and labels:
[1] = system: Mycobacterium tuberculosis; assay: Antibacterial activity against Mycobacterium tuberculosis H37Rv ATCC 27294T assessed as ofloxacin MIC at 1 ug/ml after 7 days by microdilution checkerboard assay; assay type: functional; settings: 168 h
Method in brief: (§1)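 Two-dimensional checkerboard in H37Rv at 10^5 CFU/ml in MB7H9/OADC. Partner drug (amikacin, EtBr, isoniazid, ofloxacin or rifampin) two-fold serially diluted across columns 3-11. Test compound two-fold serially diluted down rows 2-6. Plates incubated 7 days at 37 °C, then MTT added overnight. […] Run in triplicate.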

[2] = system: Mycobacterium tuberculosis; assay: Antibacterial activity against Mycobacterium tuberculosis H37Rv ATCC 27294T assessed as amikacin MIC at 2 ug/ml after 7 days by microdilution checkerboard assay; assay type: functional; settings: 168 h; method in brief: as §1
[3] = system: Mycobacterium tuberculosis; assay: Antibacterial activity against Mycobacterium tuberculosis H37Rv ATCC 27294T assessed as amikacin MIC at 4 ug/ml after 7 days by microdilution checkerboard assay; assay type: functional; settings: 168 h; method in brief: as §1
[4] = system: Mycobacterium tuberculosis; assay: Anti-tubercular activity against Mycobacterium tuberculosis H37Rv ATCC 27294T after 7 days by mircodilution method; assay type: functional; settings: 168 h
Method in brief: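 H37Rv grown static in MB7H9 + 10% OADC at 37 °C to OD600 0.8, then diluted to about 10^5 cells/ml. Mixed 1:1 with two-fold serial dilutions in MB7H9/OADC and incubated 7 days at 37 °C. MTT added to final 2.5% and plates incubated overnight. MIC is the lowest concentration with no colour change. Run in triplicate.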

[5] = system: Mycobacterium tuberculosis; assay: Antibacterial activity against Mycobacterium tuberculosis H37Rv ATCC 27294T assessed as amikacin MIC at 1 ug/ml after 7 days by microdilution checkerboard assay; assay type: functional; settings: 168 h; method in brief: as §1
[6] = system: Mycobacterium tuberculosis; assay: Antibacterial activity against Mycobacterium tuberculosis H37Rv ATCC 27294T assessed as ofloxacin MIC at 4 ug/ml after 7 days by microdilution checkerboard assay; assay type: functional; settings: 168 h; method in brief: as §1
[7] = system: Mycobacterium tuberculosis; assay: Antibacterial activity against Mycobacterium tuberculosis H37Rv ATCC 27294T assessed as rifampin MIC at 16 ug/ml after 7 days by microdilution checkerboard assay; assay type: functional; settings: 168 h
Method in brief: (§2)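 M. tuberculosis H37Rv grown in MB7H9 + 10% OADC at 37 °C to OD600 0.8; plates inoculated at 10^5 CFU/ml. Rifampicin two-fold serially diluted across columns, test compound two-fold diluted down rows (two-dimensional checkerboard). Sealed, 37 °C for seven days, then MTT added and incubated overnight. MIC read as no colour change. Triplicate.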

[8] = system: Mycobacterium tuberculosis; assay: Antibacterial activity against Mycobacterium tuberculosis H37Rv ATCC 27294T assessed as ethidium bromide MIC at 2 ug/ml after 7 days by microdilution checkerboard assay; assay type: functional; settings: 168 h; method in brief: as §1
[9] = system: Mycobacterium tuberculosis; assay: Antibacterial activity against Mycobacterium tuberculosis H37Rv ATCC 27294T assessed as ethidium bromide MIC at 1 ug/ml after 7 days by microdilution checkerboard assay; assay type: functional; settings: 168 h; method in brief: as §1
[10] = system: Mycobacterium tuberculosis; assay: Antibacterial activity against Mycobacterium tuberculosis H37Rv ATCC 27294T assessed as isoniazid MIC at 16 ug/ml after 7 days by microdilution checkerboard assay; assay type: functional; settings: 168 h; method in brief: as §1
[11] = Cytotoxicity against human MDM assessed as cell viability after 3 days by Alamar blue dye-based fluorocytometric analysis relative to control; settings: 72 h
[12] = system: Mycobacterium tuberculosis; assay: Antibacterial activity against Mycobacterium tuberculosis H37Rv ATCC 27294T assessed as isoniazid MIC at 4 ug/ml after 7 days by microdilution checkerboard; assay type: functional; settings: 168 h; method in brief: as §1
[13] = system: Mycobacterium tuberculosis; assay: Antibacterial activity against Mycobacterium tuberculosis H37Rv ATCC 27294T assessed as ethidium bromide MIC at 0.5 ug/ml after 7 days by microdilution checkerboard assay; assay type: functional; settings: 168 h; method in brief: as §1
[14] = system: Mycobacterium tuberculosis; assay: Antibacterial activity against Mycobacterium tuberculosis H37Rv ATCC 27294T assessed as ethidium bromide MIC at 0.25 ug/ml after 7 days by microdilution checkerboard assay; assay type: functional; settings: 168 h; method in brief: as §1
[15] = system: Mycobacterium tuberculosis; assay: Antibacterial activity against Mycobacterium tuberculosis H37Rv ATCC 27294T assessed as rifampin MIC at 1 ug/ml after 7 days by microdilution checkerboard assay; assay type: functional; settings: 168 h; method in brief: as §2
[16] = system: Mycobacterium tuberculosis; assay: Antibacterial activity against Mycobacterium tuberculosis H37Rv ATCC 27294T assessed as ethidium bromide MIC at 4 ug/ml after 7 days by microdilution checkerboard assay; assay type: functional; settings: 168 h; method in brief: as §1
[17] = system: Mycobacterium tuberculosis; assay: Antibacterial activity against Mycobacterium tuberculosis H37Rv ATCC 27294T assessed as amikacin MIC at 8 ug/ml after 7 days by microdilution checkerboard assay; assay type: functional; settings: 168 h; method in brief: as §1
[18] = system: Mycobacterium tuberculosis; assay: Antibacterial activity against Mycobacterium tuberculosis H37Rv ATCC 27294T assessed as rifampin MIC at 8 ug/ml after 7 days by microdilution checkerboard assay; assay type: functional; settings: 168 h; method in brief: as §2
[19] = system: Mycobacterium tuberculosis; assay: Antibacterial activity against Mycobacterium tuberculosis H37Rv ATCC 27294T assessed as ofloxacin MIC at 2 ug/ml after 7 days by microdilution checkerboard assay; assay type: functional; settings: 168 h; method in brief: as §1
[20] = system: Mycolicibacterium smegmatis; assay: Anti-tubercular activity against Mycobacterium smegmatis MC2 155 ATCC 700084 after 3 days by microdilution method; assay type: functional; settings: MC2 155 ATCC 700084, 72 h
Method in brief: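 M. smegmatis mc2155 grown in MB7H9 + 10% OADC at 37 °C with shaking to OD600 0.8. Inoculum set to 0.5 McFarland, diluted 1:100, and mixed 1:1 with two-fold serial dilutions in MB7H9. Plates incubated 3 days at 37 °C with growth and sterility controls. MIC taken as the lowest concentration with no visible growth.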

[21] = system: Mycobacterium tuberculosis; assay: Antibacterial activity against Mycobacterium tuberculosis H37Rv ATCC 27294T assessed as isoniazid MIC at 0.25 ug/ml after 7 days by microdilution checkerboard assay; assay type: functional; settings: 168 h; method in brief: as §1
[22] = system: Mycobacterium tuberculosis; assay: Antibacterial activity against Mycobacterium tuberculosis H37Rv ATCC 27294T assessed as rifampin MIC at 4 ug/ml after 7 days by microdilution checkerboard assay; assay type: functional; settings: 168 h; method in brief: as §2
[23] = system: Mycobacterium tuberculosis; assay: Antibacterial activity against Mycobacterium tuberculosis H37Rv ATCC 27294T assessed as rifampin MIC at 2 ug/ml after 7 days by microdilution checkerboard assay; assay type: functional; settings: 168 h; method in brief: as §2
[24] = system: Mycobacterium tuberculosis; assay: Antibacterial activity against Mycobacterium tuberculosis H37Rv ATCC 27294T assessed as amikacin MIC at 16 ug/ml after 7 days by microdilution checkerboard assay; assay type: functional; settings: 168 h; method in brief: as §1
[25] = system: Mycobacterium tuberculosis; assay: Antibacterial activity against Mycobacterium tuberculosis H37Rv ATCC 27294T assessed as ofloxacin MIC at 0.25 ug/ml after 7 days by microdilution checkerboard assay; assay type: functional; settings: 168 h; method in brief: as §1
[26] = system: Mycobacterium tuberculosis; assay: Antibacterial activity against Mycobacterium tuberculosis H37Rv ATCC 27294T assessed as ofloxacin MIC at 0.5 ug/ml after 7 days by microdilution checkerboard assay; assay type: functional; settings: 168 h; method in brief: as §1
[27] = system: Mycobacterium tuberculosis; assay: Antibacterial activity against Mycobacterium tuberculosis H37Rv ATCC 27294T assessed as ethidium bromide MIC at 8 ug/ml after 7 days by microdilution checkerboard assay; assay type: functional; settings: 168 h; method in brief: as §1
[28] = system: Mycobacterium tuberculosis; assay: Antibacterial activity against Mycobacterium tuberculosis H37Rv ATCC 27294T assessed as isoniazid MIC at 0.5 ug/ml after 7 days by microdilution checkerboard assay; assay type: functional; settings: 168 h; method in brief: as §1
[29] = system: Mycobacterium tuberculosis; assay: Antibacterial activity against Mycobacterium tuberculosis H37Rv ATCC 27294T assessed as isoniazid MIC at 8 ug/ml after 7 days by microdilution checkerboard assay; assay type: functional; settings: 168 h; method in brief: as §1
[30] = system: Mycobacterium tuberculosis; assay: Antibacterial activity against Mycobacterium tuberculosis H37Rv ATCC 27294T assessed as isoniazid MIC at 2 ug/ml after 7 days by microdilution checkerboard assay; assay type: functional; settings: 168 h; method in brief: as §1
[31] = system: Mycobacterium tuberculosis; assay: Antibacterial activity against Mycobacterium tuberculosis H37Rv ATCC 27294T assessed as ethidium bromide MIC at 16 ug/ml after 7 days by microdilution checkerboard assay; assay type: functional; settings: 168 h; method in brief: as §1
[32] = system: Mycobacterium tuberculosis; assay: Antibacterial activity against Mycobacterium tuberculosis H37Rv ATCC 27294T assessed as rifampin MIC at 0.25 ug/ml after 7 days by microdilution checkerboard assay; assay type: functional; settings: 168 h; method in brief: as §1
[33] = system: Mycobacterium tuberculosis; assay: Antibacterial activity against Mycobacterium tuberculosis H37Rv ATCC 27294T assessed as amikacin MIC at 0.25 ug/ml after 7 days by microdilution checkerboard assay; assay type: functional; settings: 168 h; method in brief: as §1
[34] = system: Mycobacterium tuberculosis; assay: Antibacterial activity against Mycobacterium tuberculosis H37Rv ATCC 27294T assessed as ofloxacin MIC at 8 ug/ml after 7 days by microdilution checkerboard assay; assay type: functional; settings: 168 h; method in brief: as §1
[35] = system: Mycobacterium tuberculosis; assay: Antibacterial activity against Mycobacterium tuberculosis H37Rv ATCC 27294T assessed as amikacin MIC at 0.5 ug/ml after 7 days by microdilution checkerboard assay; assay type: functional; settings: 168 h; method in brief: as §1
[36] = system: Mycobacterium tuberculosis; assay: Antibacterial activity against Mycobacterium tuberculosis H37Rv ATCC 27294T assessed as isoniazid MIC at 1 ug/ml after 7 days by microdilution checkerboard assay; assay type: functional; settings: 168 h; method in brief: as §1
[37] = system: Mycobacterium tuberculosis; assay: Antibacterial activity against Mycobacterium tuberculosis H37Rv ATCC 27294T assessed as rifampin MIC at 0.5 ug/ml after 7 days by microdilution checkerboard assay; assay type: functional; settings: 168 h; method in brief: as §2
[38] = system: Mycobacterium tuberculosis; assay: Antibacterial activity against Mycobacterium tuberculosis H37Rv ATCC 27294T assessed as ofloxacin MIC at 16 ug/ml after 7 days by microdilution checkerboard assay; assay type: functional; settings: 168 h; method in brief: as §1

CCSc1nnc(COc2ccccc2C2=NOC(c3ccc(Cl)cc3Cl)C2)n1NC(C)=O (stereo not drawn)
MIC [1]: 1 µg/mL
MIC [2]: 1 µg/mL
MIC [3]: 1 µg/mL
MIC [4]: 8 µg/mL (≈ 15.8 µM)
MIC [5]: 1 µg/mL
MIC [6]: 1 µg/mL
MIC [7]: 0.0156 µg/mL
MIC [8]: 12.5 µg/mL
MIC [9]: 12.5 µg/mL
MIC [10]: 0.00156 µg/mL
IC50 [11]: 9.7 µg/mL (≈ 19.2 µM)
MIC [12]: 0.1 µg/mL
MIC [13]: 12.5 µg/mL
MIC [14]: 12.5 µg/mL
MIC [15]: 0.5 µg/mL
MIC [16]: 6.25 µg/mL
MIC [17]: 0.25 µg/mL
MIC [18]: 0.0312 µg/mL
MIC [19]: 1 µg/mL
MIC [20]: 2 µg/mL (≈ 3.95 µM)
MIC [21]: 0.1 µg/mL
MIC [22]: 0.125 µg/mL
MIC [23]: 0.25 µg/mL
MIC [24]: 0.0312 µg/mL
MIC [25]: 2 µg/mL
MIC [26]: 1 µg/mL
MIC [27]: 1.56 µg/mL
MIC [28]: 0.1 µg/mL
MIC [29]: 0.025 µg/mL
MIC [30]: 0.1 µg/mL
MIC [31]: 0.39 µg/mL
MIC [32]: 1 µg/mL
MIC [33]: 1 µg/mL
MIC [34]: 1 µg/mL
MIC [35]: 1 µg/mL
MIC [36]: 0.1 µg/mL
MIC [37]: 0.5 µg/mL
MIC [38]: 0.0312 µg/mL
